Screening data from PubChem.
CAL PDZ FP-1: inhibitors of human CAL PDZ peptide binding | Q9HD26 | inhibition, % at 24.9 µM | AID 602252 | 300,000 compounds, 0.92% hits | purified CAL PDZ, TMR-peptide fluorescence polarization, 1 h;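 active = mean inhibition of at least 30% with at least half of replicates also reaching 30%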;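 note: 0% = DMSO neutral control and 100% = excess unlabeled competitor peptide PRC23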
miR-122 sensor: miR-122 inhibition in Huh7 cells. Huh7 miR-122 Renilla luciferase sensor, 48 h; neutral wells = 0, positive control = 100. activation (reporter increase), % at 12.5 µM. 340,000 compounds, 0.3% hits. AID 602342;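 active = mean replicate activation score at least 90 and every replicate individually at or above 90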;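 note: higher luciferase means less miR-122 activity so hits act as miR-122 inhibitors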
CAL PDZ FP-2: blocks peptide binding to human CAL PDZ domain; Q9HD26; purified CAL PDZ, TMR-peptide fluorescence polarization, 1 h; inhibition, % at 20 µM; 330,000 compounds, 0.02% hits; AID 504414;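 active = highest replicate inhibition of at least 40%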;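 note: plate controls were DMSO neutral control wells for no effect and unlabeled competitor peptide control wells for full effect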
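Material: tagged CAL PDZ protein CerCALP, purified; buffer or medium: sodium phosphate/NaCl buffer pH 7.4 with TCEP, IgG, Thesit; also added: fluorescent TMR peptide probe; schedule: 1 h incubation at room temperature before polarization reading; technique: fluorescence polarization from S- and P-plane intensities, G-factor corrected; control set: unlabelled peptide and DMSO controls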
SR-BI DiI inh: blocks mouse SR-BI lipid uptake from DiI-HDL. ldlA[mSR-BI] CHO cells, DiI-HDL uptake fluorescence, 3 h. inhibition, % at 12.5 µM. 320,000 compounds, 0.96% hits;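 active = mean replicate inhibition of at least 70% and a set share of replicates each scoring 70 or more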;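 note: 0% = median of neutral control wells and 100% = median of positive control wells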
Target sequence (Q61009 whole entry, looked up): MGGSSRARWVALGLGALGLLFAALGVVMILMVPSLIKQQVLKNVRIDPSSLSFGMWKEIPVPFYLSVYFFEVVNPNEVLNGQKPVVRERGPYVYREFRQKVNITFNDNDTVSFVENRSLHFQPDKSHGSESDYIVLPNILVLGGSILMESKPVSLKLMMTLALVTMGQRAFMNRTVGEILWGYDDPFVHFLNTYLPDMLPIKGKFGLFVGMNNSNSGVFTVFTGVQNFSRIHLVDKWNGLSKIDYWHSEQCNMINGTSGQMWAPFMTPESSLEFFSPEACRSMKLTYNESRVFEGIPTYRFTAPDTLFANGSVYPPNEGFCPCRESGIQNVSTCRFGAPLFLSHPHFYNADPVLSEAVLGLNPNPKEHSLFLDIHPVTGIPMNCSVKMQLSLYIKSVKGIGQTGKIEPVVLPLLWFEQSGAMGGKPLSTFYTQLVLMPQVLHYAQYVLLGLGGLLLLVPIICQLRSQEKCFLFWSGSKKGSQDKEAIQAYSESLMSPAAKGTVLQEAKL
SR-BI DiI-HDL act: activators of SR-BI mediated HDL lipid uptake | CHO ldlA[mSR-BI] cells, DiI-HDL uptake fluorescence, 3 h; 100 = double the neutral-control signal | activation, % at 12.5 µM | 320,000 compounds, 0.096% hits | AID 504775;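 active = mean replicate activation of at least 60% and every replicate at or above 60%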;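 note: 0% = median plate neutral-control signal and 100% = twice that signal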
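material = CHO ldlA[mSR-BI] cells | medium = Ham's F12 with 0.5% BSA, HEPES 25 mM, pH 7.4 | reagent = fluorescent DiI-HDL, 10 µg/mL final | compound dosing = single-point compound dose | incubation = 3 h, 37 °C | measured by = bottom-read fluorescence, 550/595 nm | measure = HDL uptake via cellular fluorescence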
ARNT-TACC3 inh: disruptors of human ARNT/TACC3 interaction; AlphaScreen His-ARNT PAS-B/GST-TACC3 binding, luminescence; TACC3 fragment carries E629A point mutation; inhibition, % at 9.99 µM; 390,000 compounds, 0.66% hits;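 active = mean inhibition of replicates at least 50% and at least half of replicates each reaching 50%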;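 note: 0% = complete ARNT plus TACC3 wells and 100% = ARNT alone without TACC3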
Numbers without * were called inactive; [ ] = another dose, or the depositor's remark. This is a sample that favours compounds with a hit; in the whole collection about 2.1% have one here.

Screening COc1ccc(NC(=O)c2cc([N+](=O)[O-])ccc2NC(=O)CNCc2ccccn2)c(OC)c1 returned CAL PDZ FP-1 4.3, CAL PDZ FP-2 -0.8 and ARNT-TACC3 inh 46.1*.
Oc1c(CN2CCc3ccccc3C2)cc(Cl)c2cccnc12 was read as miR-122 sensor 20.3, CAL PDZ FP-2 0.4, SR-BI DiI inh 36.3, SR-BI DiI-HDL act -36.3 and ARNT-TACC3 inh 58.2*.
Screening Oc1ccc(NC(=S)N=Nc2c(O)[nH]c3ccccc23)cc1 returned CAL PDZ FP-1 -2.5, miR-122 sensor -6.8, CAL PDZ FP-2 -0.5, SR-BI DiI inh 40.9, SR-BI DiI-HDL act -40.9 and ARNT-TACC3 inh 66.6*.
For C[C@@H]1CN([C@@H](C)CO)C(=O)Cc2cc(NC(=O)CCN3CCOCC3)ccc2O[C@H]1CN(C)CC1CC1 the results were miR-122 sensor 2.7[16.7 µM] and ARNT-TACC3 inh 5.9.
`COc1ccccc1C(C)Nc1ccc(S(=O)(=O)N2CCN(C)CC2)cc1[N+](=O)[O-]` (stereo not drawn) gave miR-122 sensor 5.8, CAL PDZ FP-2 -1.3, SR-BI DiI inh -12.9, SR-BI DiI-HDL act 12.9 and ARNT-TACC3 inh 64.6*.
`Nc1nonc1-n1nnc(C(=O)N/N=C/c2ccc(OCc3ccc(F)cc3)cc2)c1COc1ccccc1` gave CAL PDZ FP-1 -4.0, miR-122 sensor 17.9, CAL PDZ FP-2 -0.1, SR-BI DiI inh 51.2, SR-BI DiI-HDL act -51.2 and ARNT-TACC3 inh -13.6.
Cc1ccc(-c2nc3cc(NC(=O)C(C)C)ccc3o2)cc1 was read as CAL PDZ FP-1 1.3, miR-122 sensor -3.8, CAL PDZ FP-2 -1.8, SR-BI DiI inh 20.7, SR-BI DiI-HDL act -20.7 and ARNT-TACC3 inh -0.7.
For CCC(=O)N(C)C[C@H]1Oc2cc(-c3cncnc3)ccc2S(=O)(=O)N([C@H](C)CO)C[C@@H]1C the results were miR-122 sensor -0.7[16.7 µM] and ARNT-TACC3 inh 2.3.
`Cc1ccc(S(=O)(=O)n2nc(C)c(Br)c2C)c(C)c1C` gave CAL PDZ FP-1 0.1, miR-122 sensor 104.5*, CAL PDZ FP-2 0.0, SR-BI DiI inh -16.0, SR-BI DiI-HDL act 16.0 and ARNT-TACC3 inh -4.1.
For CC(C)OC(=O)N(C)C[C@H]1OCc2ccccc2-c2c(n(C)c3ccccc23)C(=O)N([C@H](C)CO)C[C@@H]1C the results were ARNT-TACC3 inh 0.3.
`Cc1ccc(COc2ccc(/C=N/NC(=O)c3nnn(-c4nonc4N)c3COc3ccc(F)cc3)cc2)cc1` gave CAL PDZ FP-1 -6.2, miR-122 sensor 2.4, CAL PDZ FP-2 -0.2, SR-BI DiI inh 71.0*, SR-BI DiI-HDL act -71.0 and ARNT-TACC3 inh 4.5.
For Clc1cc(Cl)c2nc(N3CCOCC3)sc2c1 the results were CAL PDZ FP-1 1.0, miR-122 sensor 2.4, CAL PDZ FP-2 -1.8, SR-BI DiI inh 5.3, SR-BI DiI-HDL act -5.3 and ARNT-TACC3 inh -5.0.
For CCOc1ccc(-c2nnc(-c3ccco3)o2)cc1OCC the results were CAL PDZ FP-1 -0.7, miR-122 sensor -2.9, CAL PDZ FP-2 -0.2, SR-BI DiI inh 21.8, SR-BI DiI-HDL act -21.8 and ARNT-TACC3 inh 2.4.
CC1c2cccn2CCN1S(=O)(=O)c1ccc(F)cc1 (stereo not drawn) was read as CAL PDZ FP-1 73.8*, CAL PDZ FP-2 -0.5, SR-BI DiI inh 3.0, SR-BI DiI-HDL act -3.0 and ARNT-TACC3 inh 0.8.
`CSc1ccc(S(=O)(=O)NC2CCCCCC2)cc1` gave CAL PDZ FP-1 -2.4, miR-122 sensor 102.5*, CAL PDZ FP-2 -0.2, SR-BI DiI inh -1.3, SR-BI DiI-HDL act 1.3 and ARNT-TACC3 inh -3.8.
O=c1c(C=NCCCn2ccnc2)c(-c2ccccc2)[nH]n1-c1nc2ccccc2s1 was read as CAL PDZ FP-1 -2.1, CAL PDZ FP-2 -4.4, SR-BI DiI inh -15.2, SR-BI DiI-HDL act 15.2 and ARNT-TACC3 inh 53.7*.
CC(C1CC1)N(Cc1ccccc1)C(=S)Nc1ccccc1Cl (stereo not drawn) was read as CAL PDZ FP-1 88.0*, miR-122 sensor 6.0, CAL PDZ FP-2 -0.5, SR-BI DiI inh 18.1, SR-BI DiI-HDL act -18.1 and ARNT-TACC3 inh -0.4.
For O=S(=O)(c1ccccc1)N1C[C@H]2[C@@H](c3ccccc31)[C@H](CO)N2Cc1ccc2c(c1)OCO2 the results were miR-122 sensor 10.0[16.7 µM] and ARNT-TACC3 inh -1.7.
For Cn1cc(C(=O)c2ccc(Cl)cc2Cl)cc1C(=O)N/N=C(\N)COc1ccc(Cl)cc1 the results were CAL PDZ FP-1 -2.3, CAL PDZ FP-2 -3.9 and ARNT-TACC3 inh 37.5.
Screening Cc1cc(C(O)c2ncc(-c3ccccc3F)[nH]2)ccc1F (stereo not drawn) returned miR-122 sensor 135.8*.
O=C(C[N+]1(CC#Cc2ccccc2)CCOCC1)c1ccc(Cl)cc1 was read as CAL PDZ FP-1 -1.8, CAL PDZ FP-2 -1.6, SR-BI DiI inh 14.2, SR-BI DiI-HDL act -14.2 and ARNT-TACC3 inh 5.2.
CCOC(=O)C1=CC[C@@H](c2ccccc2)[C@@H]1C(=O)c1ccc(OC)cc1 was read as ARNT-TACC3 inh -1.7.
`Cc1cc(=S)nc(-c2ccccn2)[nH]1` gave CAL PDZ FP-1 -3.6, CAL PDZ FP-2 -1.0, SR-BI DiI inh -31.4, SR-BI DiI-HDL act 31.4 and ARNT-TACC3 inh 59.1*.
`C[C@@H]1CN([C@@H](C)CO)C(=O)c2cc(-c3ccncc3)cnc2O[C@H]1CN(C)C(=O)Nc1ccc2c(c1)OCO2` gave miR-122 sensor 3.0[16.7 µM] and ARNT-TACC3 inh -0.6.
For COc1ccc(C2c3ccc(O)cc3Oc3ncn(CCN4CCOCC4)c(=N)c32)cc1 (stereo not drawn) the results were CAL PDZ FP-1 -10.4, miR-122 sensor -5.4, CAL PDZ FP-2 -1.3, SR-BI DiI inh -5.5, SR-BI DiI-HDL act 5.5 and ARNT-TACC3 inh -11.6.
`COc1ccc(-c2nn(CCC#N)cc2C=C(C#N)C#N)cc1` gave CAL PDZ FP-1 62.1*, miR-122 sensor 0.8, CAL PDZ FP-2 -2.3, SR-BI DiI inh -6.5, SR-BI DiI-HDL act 6.5 and ARNT-TACC3 inh -5.2.
`C[C@H]1CN([C@@H](C)CO)C(=O)c2cc(NS(C)(=O)=O)ccc2O[C@H]1CN(C)CC1CC1` gave miR-122 sensor -6.4[16.7 µM] and ARNT-TACC3 inh -0.3.
For CNC(=O)C[C@H]1CC[C@H]2[C@@H](COc3ccc(NC(=O)Nc4ccc(C)cc4)cc3C(=O)N2C)O1 the results were miR-122 sensor -11.3[16.7 µM] and ARNT-TACC3 inh 0.2.
`Cc1nnc(SCC(=O)Nc2ccc3c(c2)OCCO3)n1N` gave CAL PDZ FP-1 -5.5, CAL PDZ FP-2 -0.6, SR-BI DiI inh -14.6, SR-BI DiI-HDL act 14.6 and ARNT-TACC3 inh 1.4.
COc1ccc(-c2c(-c3ccc(OC)nc3)c3ccccc3n2C)cc1 was read as CAL PDZ FP-1 -3.3, miR-122 sensor 0.5, CAL PDZ FP-2 0.1, SR-BI DiI inh 77.5*, SR-BI DiI-HDL act -77.5 and ARNT-TACC3 inh -3.0.
